High-throughput results deposited in PubChem by several laboratories.
A selection: hits, their analogues and other compounds. The true share with any hit is near 2.2%.
FGF22 binding-1 = FGF22 (human) thermal shift binding; Q9HCT0; recombinant FGF22 thermal shift, SYPRO orange fluorescence; percent of sucrose octasulfate shift, DMSO zero; activity (Tm shift, normalised), % at 9.99 µM; hit rate 1.5% among 340,000;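 active = mean Tm shift, scaled 0 neutral to 100 positive control, at about 1.3% or above, every replicate too, limit read from the data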
Target sequence (Q9HCT0 whole entry, looked up): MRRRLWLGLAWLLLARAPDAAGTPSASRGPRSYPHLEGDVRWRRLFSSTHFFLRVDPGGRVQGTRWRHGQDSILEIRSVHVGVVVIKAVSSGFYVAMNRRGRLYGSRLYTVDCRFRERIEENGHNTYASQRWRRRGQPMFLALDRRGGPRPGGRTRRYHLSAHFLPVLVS
Jurkat NFkB inh = inhibitors of the PMA/ionomycin-induced NF-kB reporter in Jurkat cells | PMA/ionomycin-induced NF-kB luciferase reporter, luminescence | inhibition, % at 4 µM | hit rate 0.53% among 330,000 | AID 435003; in the data active = inhibition above about 50%
NR2E3 ag-1 = human photoreceptor-specific nuclear receptor agonism | CHO-S Gal4-NCOR/VP16-NR2E3 two-hybrid, luciferase | Q9Y5X4 | hit rate 0.35% among 360,000 | AID 602229 | inhibition of corepressor binding, % at 3.98 µM;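 active = inhibition above the mean of all tested compounds plus 3 SD, cut at about 70% in these data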;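 note: 0% = DMSO with NR2E3 transfected cells and 100% = cells lacking NR2E3 construct; higher means lower luciferase signal from less NR2E3 corepressor binding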
Target sequence (Q9Y5X4 whole entry, looked up, the tested form may be a part): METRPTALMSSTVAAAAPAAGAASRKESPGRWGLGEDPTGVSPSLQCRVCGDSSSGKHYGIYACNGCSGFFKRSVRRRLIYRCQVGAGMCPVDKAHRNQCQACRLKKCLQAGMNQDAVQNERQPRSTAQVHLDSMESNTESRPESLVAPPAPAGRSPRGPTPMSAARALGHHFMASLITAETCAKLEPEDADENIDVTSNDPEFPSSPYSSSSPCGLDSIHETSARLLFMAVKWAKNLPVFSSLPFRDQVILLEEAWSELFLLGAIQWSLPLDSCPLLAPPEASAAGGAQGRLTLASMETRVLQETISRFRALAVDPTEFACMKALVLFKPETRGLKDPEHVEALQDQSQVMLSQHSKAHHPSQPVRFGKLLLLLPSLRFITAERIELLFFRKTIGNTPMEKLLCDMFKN
697 NFkB inh = lowers PMA/ionomycin-induced NF-kB signal in 697 B cells | 697 B-cell NF-kB luciferase reporter, 16 h | inhibition, % at 4 µM | hit rate 0.33% among 330,000 | AID 435022; in the data active = inhibition above about 35%
NR2E3 ag-2 = activates human photoreceptor nuclear receptor NR2E3; hit rate 0.12% among 320,000; AID 2300; GST-NR2E3/biotin-RetCOR TR-FRET, 1536-well; Q9Y5X4; inhibition of corepressor binding, % at 4.78 µM;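 active = percent inhibition above the cutoff of mean plus 3 SD of all tested compounds, set per screening campaign, cut at about 20% in these data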;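 note: 0% = DMSO wells and 100% = biotin wells as full block of FRET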
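System: GST-tagged NR2E3 plus biotinylated RetCOR corepressor; Amount: 1.35 nM GST-tagged NR2E3 final; Dosing: single nominal compound dose of 4.8 µM; Schedule: 5 h incubation at 4 °C; Technique: TR-FRET with europium anti-GST and streptavidin-D2, 340 nm excitation; Controls: biotin wells as high control, 0.6% DMSO wells as low control.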
miR122 inh = inhibitors of miR-122 in Huh7 cells | Huh7 miR-122 Renilla luciferase sensor, 48 h; neutral wells = 0, positive control = 100 | hit rate 0.3% among 340,000 | activation (reporter increase), % at 12.5 µM | AID 602342;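 active = mean replicate activation score at least 90 and every replicate individually at or above 90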;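 note: higher luciferase means less miR-122 activity so hits act as miR-122 inhibitors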
FGF22 binding-2 = binds human FGF22 shifting its melting temperature; thermal shift activity, °C (ΔTm) at 38 µM; shares compounds with FGF22 binding-1; hit rate 2% among 1,000; recombinant FGF22 thermal shift, SYPRO orange fluorescence;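 active = fitted rise in melting shift crosses a set limit at or below the top valid dose tested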
FGF22 TSA = binders of human FGF22 by thermal shift; shares compounds with FGF22 binding-1; Thermal shift assay, SYPRO orange, melting temperature shift; Tm shift (activity), % at 38 µM; 50 tested, under 10 active; AID 743017;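 active = compounds whose fitted dose curve of melting temperature shift rises past a set threshold within the tested doses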
SYPRO no-protein = shows thermal shift signal without protein, FGF22 counter-screen | shares compounds with FGF22 binding-1 | compound-only SYPRO orange thermal shift counter-screen, no protein | AC50, µM (doses to about 38 µM) | hit rate 2% among 1,000 | AID 743019;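 active = rising signal whose fitted curve reaches the 0.54 level within the top valid dose, showing a melting point, actives reach about 13 µM in these data; inactive = the rest, including activity in the opposite direction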; note: value is where the raw curve crosses a fixed level and not half-maximal
The depositor's hits bear a star; i = inactive; / = no result given; [ ] = remark or other dose.

SMILES	FGF22 binding-1	Jurkat NFkB inh	NR2E3 ag-1	697 NFkB inh	NR2E3 ag-2	miR122 inh	FGF22 binding-2	SYPRO no-protein	others
COC(=O)C[C@@H]1C[C@H]2c3cc(NS(=O)(=O)c4ccc(F)cc4)ccc3O[C@H]2[C@H](CO)O1	0	/	/	/	/	2[16.7 µM]	/	/
Cc1cc(C)c(S(=O)(=O)Nc2ccc(C(N)=O)cc2)c(C)c1	/	-5	-4	8	5	12	/	/
COc1ccccc1-c1cnc2c(c1)C(=O)N([C@H](C)CO)C[C@@H](C)[C@@H](CN(C)C)O2	0	/	/	/	/	5[16.7 µM]	/	/
O=C(N[C@@H]1CC[C@H](CC(=O)N2CCC(Cc3ccccc3)CC2)O[C@@H]1CO)c1cnccn1	0	/	/	/	/	/	/	/
C[C@@H]1CCCCO[C@H](CN(C)Cc2ccccc2)[C@H](C)CN([C@H](C)CO)C(=O)c2cc(NC(=O)Nc3cccc4ccccc34)ccc2O1	-1	/	/	/	/	-13[16.7 µM]	/	/
O=C1CC(c2ccccc2F)c2c(c3ccccc3[nH]c2=O)O1 (centres undefined)	0	6	-9	20	-1	1	/	/
C[C@H]1CN([C@@H](C)CO)C(=O)c2cc(C3=CCCC3)cnc2O[C@H]1CN(C)C(=O)CN(C)C	1.4*	/	/	/	/	1[16.7 µM]	0.001	i
O=C(C1CC1)N1C[C@@H]2[C@H](c3ccccc31)[C@H](CO)N2Cc1ccccc1Cl	-1	/	/	/	/	35[16.7 µM]	/	/
CN(C)C(=O)C[C@@H]1CC[C@@H]2[C@H](COc3ccc(NC(=O)c4ccc(F)cc4)cc3C(=O)N2C)O1	0	/	/	/	/	/	/	/
Cc1ccc(S(=O)(=O)c2nnn(-c3cccc(F)c3)c2N)cc1	1.5*	8	15	8	0	5	-0.014	i
COC(=O)[C@@H]1[C@@H](CO)[C@@H]2Cn3c(ccc(-c4ccccc4)c3=O)[C@@H]2N1S(C)(=O)=O	0	/	/	/	/	-6[16.7 µM]	/	/
Oc1ccc(-c2csc(Nc3ccccn3)n2)c(O)c1	2.8*	-94	-111	-98	3	5	-0.051	11µM*
C[C@H](CO)N1C[C@H](C)[C@@H](CN(C)S(=O)(=O)c2cn(C)cn2)OCCCC[C@H](C)Oc2ccc(NS(=O)(=O)c3ccccc3)cc2C1=O	0	/	/	/	/	3[16.7 µM]	/	/
O=C(CCNC(=O)c1ccccc1Cl)Nc1nc2ccc(F)cc2s1	2.7*	-21	-41	-27	0	0	0.035	i
CN(C)CCCNC(=O)[C@H]1[C@H](CO)[C@H]2Cn3c(ccc(-c4ccccc4)c3=O)[C@@H]1N2C	0	/	/	/	/	-2[16.7 µM]	/	/
Cc1ccc(S(=O)(=O)Nc2ccc3c(c2)CC(=O)N([C@@H](C)CO)C[C@H](C)[C@@H](CN(C)S(C)(=O)=O)O3)cc1	2.2*	/	/	/	/	-2[16.7 µM]	0.029	i
COc1cc(CC(=O)Nc2nc(C)cs2)cc(OC)c1OC	0	9	10	6	-1	2	/	/
CCN(CC)c1ccc(/C=C2/C(=O)N(c3ccc([N+](=O)[O-])cc3)N=C2N2CCOCC2)cc1	/	-14	/	9	0	/	/	/
CCOC(=O)N1CCN(C(=O)CCCCCn2c(=S)[nH]c3ccsc3c2=O)CC1	1.4*	-5	-4	14	-1	/	-0.14	i
Cc1nc2c(C)cccc2cc1C(=O)N/N=C/c1ccc(O)cc1	2.2*	20	-57	23	7	/	-0.39	i
C=CCN1C(=O)/C(=C2/Sc3ccccc3N2CC)SC1=S	0	3	-5	14	-3	-2	/	/
CCOc1ccc(NC(=O)c2cccc(-n3cccc3)c2)cc1S(=O)(=O)N1CCOCC1	2.3*	-14	-2	-30	0	-1	-0.15	i
O=C(N/N=C/c1c[nH]c2ccccc12)c1ccc(O)c(O)c1	2.4*	-4	-21	-8	5	/	-0.034	i	FGF22 TSA=0
O=C(C[C@@H]1CC[C@@H]2[C@H](COC[C@@H](O)CN2C(=O)c2ccccc2F)O1)N1CCN(c2ccccc2)CC1	-1	/	/	/	/	0[16.7 µM]	/	/
O=C(CNc1ccccc1OC(F)F)N1CCc2ccccc21	1.4*	-95	-107	-70	2	/	0.067	i
SMILES	FGF22 binding-1	Jurkat NFkB inh	NR2E3 ag-1	697 NFkB inh	NR2E3 ag-2	miR122 inh	FGF22 binding-2	SYPRO no-protein	others
Cc1noc(NC(=O)c2ccccc2Cl)c1C#N	/	10	-7	24	2	-3	/	/
CCC(=O)N1C[C@@H](O)COC[C@H]2O[C@@H](CC(=O)NCc3ccccc3Cl)CC[C@@H]21	0	/	/	/	/	-4[16.7 µM]	/	/
O=C(C[C@@H]1CC[C@H]2[C@@H](COC[C@@H](O)CN2Cc2cccc(C(F)(F)F)c2)O1)NCc1ccncc1	14*	/	/	/	/	3[16.7 µM]	0.001	i
Cc1cccc(S(=O)(=O)N2C[C@H](O)COC[C@H]3O[C@H](CC(=O)Nc4ccccc4)CC[C@@H]32)c1	1.8*	/	/	/	/	-4[16.7 µM]	-0.025[42 µM]	i
COCC(=O)Nc1ccc2c(c1)C(=O)N(C)C[C@@H](OC)[C@H](C)CN(C(=O)c1cnccn1)[C@@H](C)CO2	0	/	/	/	/	0[16.7 µM]	/	/
O=C(NC1CCCCC1)c1cc(-c2cccc(Cl)c2)on1	3.9*	-58	-37	-31	4	-8	0.069	i
O=C(NC[C@@H]1[C@H](c2ccccc2)[C@H](CO)N1C(=O)Cc1cccnc1)C1CC1	1.4*	/	/	/	/	21[16.7 µM]	-0.085[42 µM]	i
COc1ccc(CCC(C)NC(=O)Cc2ccc(OC)c(OC)c2)c(OC)c1 (centres undefined)	29*	-10	6	-21	2	-13	0.073	i
O=C(N/N=C/c1ccncc1)c1cccc(NC(=O)c2ccc(Cl)cc2)c1	2.4*	-7	-12	7	-7	/	0.066	i
CCOc1cc(NC(=O)c2ccco2)c(OCC)cc1NC(=O)c1cc(OC)c(OC)c(OC)c1	/	46	-46	33	-1	-21	/	/
COc1ccc(NS(=O)(=O)c2ccc(NC(=O)c3ccc(CN4CCOCC4)cc3)cc2)cc1	0	28	6	-52	1	7	/	/
O=C(N/N=C/c1c[nH]c2ccccc12)c1cccc(O)c1	2.1*	-30	-17	12	2	-6	0.52	i	FGF22 TSA=1
CCCC(=O)Nc1ccc(C(=O)Nc2ccc([N+](=O)[O-])cc2OC)cc1	1.4*	-12	-2	-1	3	3	-0.17	i
O=Cc1cc(OCc2ccccc2)ccc1[B-](F)(F)F	1.5*	/	-15	/	/	-2	0.012	i
